pKi: −log10 of the molar value. Converted amounts (≈) assume the structure as drawn.
Tests used:
Haemophilus influenzae = assay: Antibacterial activity against Haemophilus influenzae ATCC 51907; assay type: functional
DNA gyrase = DNA gyrase (Staphylococcus aureus, UniProt P0A0K8+P20831); assay: Inhibition of Staphylococcus aureus DNA gyrase; assay type: protein-complex assay
Streptococcus pneumoniae [1] = assay: Antibacterial activity against Streptococcus pneumoniae ATCC 10015; assay type: functional
[2] = Inhibition of Escherichia coli DNA gyrase
[3] = Inhibition of Escherichia coli topoisomerase 4
Staphylococcus aureus [4] = assay: Antibacterial activity against Staphylococcus aureus ATCC 29213 in presence of human serum; assay type: functional
Procedure, shortened: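 Broth microdilution MIC per CLSI methods (modified), with human serum added to the liquid medium at a final 50% for S. aureus ATCC 29213.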

Staphylococcus aureus [5] = assay: Antibacterial activity against Staphylococcus aureus ATCC 29213 in absence of human serum; assay type: functional
Streptococcus pneumoniae [6] = assay: Antibacterial activity against Streptococcus pneumoniae ATCC 6303-infeceted Sprague-Dawley rat assessed as reduction in lung bacterial density at 25 mg/kg, po administered twice at 18 and 26 hrs after bacterial challenge measured at 72 hrs postinfection; assay type: functional
Procedure, shortened: (§1)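 Male Sprague-Dawley rats (185-224 g), anesthetized, infected intratracheally with 0.2 mL (0.9 × 10⁷ CFU) S. pneumoniae ATCC 6303 serotype 3 grown overnight in enriched broth. Oral dosing in D5W at 18 and 26 h postinfection, 10 per group. Lungs homogenized for CFU at 72 h; mean log₁₀ CFU ± SEM against vehicle controls.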

Streptococcus pneumoniae [7] = assay: Antibacterial activity against Streptococcus pneumoniae ATCC 6303; assay type: functional
Streptococcus pneumoniae [8] = assay: Antibacterial activity against Streptococcus pneumoniae ATCC 6303-infeceted Sprague-Dawley rat assessed as reduction in lung bacterial density at 50 mg/kg, po administered twice at 18 and 26 hrs after bacterial challenge measured at 72 hrs postinfection; assay type: functional; procedure, shortened: as §1
[9] = Volume of distribution at steady state in Sprague-Dawley rat; assay type: ADME, organism-based; conditions: in vivo, read-out: Vdss
Staphylococcus aureus [10] = assay: Antibacterial activity against Staphylococcus aureus ATCC 29213-infected Sprague-Dawley rat assessed as reduction in bacterial density in thigh tissue at 50 mg/kg, iv administered 2 hrs after bacterial challenge measured at 8 hrs postinfection; assay type: functional
Procedure, shortened: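 Neutropenic male Sprague-Dawley rats (175-200 g); cyclophosphamide ip 150 mg/kg at day -4 and 50 mg/kg at day -1. Infection was 0.2 mL of 1 × 10⁷ CFU/mL S. aureus ATCC 29213 in saline, im into the thigh. Single iv tail-vein bolus at 2 h postinfection, D5W vehicle. Thighs homogenized for CFU 6 h post-dose; 0 h controls taken at 2 h. Mean log₁₀ CFU ± SEM; one-way ANOVA with Dunnett's test.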

[11] = Bioavailability in Sprague-Dawley rat; assay type: ADME, organism-based; conditions: in vivo
[12] = Half life in Sprague-Dawley rat; assay type: ADME, organism-based; conditions: in vivo
[13] = Clearance in Sprague-Dawley rat; assay type: ADME, organism-based; conditions: in vivo

Sequence of DNA gyrase (P0A0K8 whole entry): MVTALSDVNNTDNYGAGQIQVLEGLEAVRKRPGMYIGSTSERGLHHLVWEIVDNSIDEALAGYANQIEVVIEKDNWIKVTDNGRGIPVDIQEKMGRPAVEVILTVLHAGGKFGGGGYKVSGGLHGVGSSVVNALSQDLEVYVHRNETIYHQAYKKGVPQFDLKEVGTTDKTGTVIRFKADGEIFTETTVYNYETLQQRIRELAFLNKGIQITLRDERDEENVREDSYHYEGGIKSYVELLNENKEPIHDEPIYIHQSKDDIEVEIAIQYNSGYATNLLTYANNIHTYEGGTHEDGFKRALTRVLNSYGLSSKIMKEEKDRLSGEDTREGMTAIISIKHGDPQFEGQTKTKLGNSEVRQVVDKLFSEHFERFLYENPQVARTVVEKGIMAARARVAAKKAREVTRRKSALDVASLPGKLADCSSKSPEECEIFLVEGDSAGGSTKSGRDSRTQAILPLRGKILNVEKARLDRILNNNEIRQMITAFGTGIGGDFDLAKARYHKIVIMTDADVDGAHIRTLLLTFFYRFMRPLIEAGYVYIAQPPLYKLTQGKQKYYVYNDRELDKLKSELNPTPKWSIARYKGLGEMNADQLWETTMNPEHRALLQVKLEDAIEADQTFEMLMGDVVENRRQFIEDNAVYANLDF
Sequence of DNA gyrase (P20831 whole entry): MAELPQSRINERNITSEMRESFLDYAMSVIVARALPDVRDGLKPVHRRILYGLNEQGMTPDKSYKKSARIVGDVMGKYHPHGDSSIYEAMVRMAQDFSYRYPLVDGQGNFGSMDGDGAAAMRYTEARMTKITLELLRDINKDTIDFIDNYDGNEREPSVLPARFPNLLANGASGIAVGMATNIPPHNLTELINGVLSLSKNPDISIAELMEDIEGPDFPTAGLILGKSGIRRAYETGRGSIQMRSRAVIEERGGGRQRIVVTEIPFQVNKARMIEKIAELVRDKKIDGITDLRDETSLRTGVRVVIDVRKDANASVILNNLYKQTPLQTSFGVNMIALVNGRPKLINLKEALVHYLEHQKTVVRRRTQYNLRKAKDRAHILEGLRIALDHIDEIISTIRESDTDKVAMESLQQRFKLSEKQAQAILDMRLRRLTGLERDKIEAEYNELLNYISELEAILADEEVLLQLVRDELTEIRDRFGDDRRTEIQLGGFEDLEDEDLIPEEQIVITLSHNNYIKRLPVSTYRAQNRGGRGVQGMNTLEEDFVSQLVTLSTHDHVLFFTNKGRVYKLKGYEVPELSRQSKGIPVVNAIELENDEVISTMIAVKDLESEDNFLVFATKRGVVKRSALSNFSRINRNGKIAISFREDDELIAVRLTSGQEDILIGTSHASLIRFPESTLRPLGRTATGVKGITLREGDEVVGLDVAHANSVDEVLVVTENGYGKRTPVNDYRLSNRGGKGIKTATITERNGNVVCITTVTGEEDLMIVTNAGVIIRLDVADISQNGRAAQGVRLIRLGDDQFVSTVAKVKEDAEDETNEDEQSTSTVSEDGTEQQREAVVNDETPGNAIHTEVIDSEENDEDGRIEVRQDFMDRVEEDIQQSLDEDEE

| Compound | MIC (Haemophilus influenzae) [µg/mL] | pKi (DNA gyrase) | MIC (Streptococcus pneumoniae [1]) [µg/mL] | pKi [2] | pKi [3] | MIC (Staphylococcus aureus [4]) [µg/mL] | MIC (Staphylococcus aureus [5]) [µg/mL] | log10cfu (Streptococcus pneumoniae [6]) | MIC (Streptococcus pneumoniae [7]) [µg/mL] | log10cfu (Streptococcus pneumoniae [8]) | Vd [9] [L/kg] | log10cfu (Staphylococcus aureus [10]) | bioavailability [11] [%] | half-life [12] [min] | clearance [13] [mL/min/kg] |
| --- | --- | --- | --- | --- | --- | --- | --- | --- | --- | --- | --- | --- | --- | --- | --- |
| CCNC(=O)Nc1nc2cc(-c3cccnc3)cc(-c3cccnc3)c2[nH]1 | > 16 | 7.77 | 0.5 (≈ 1.4 µM) | 8.22 | 5.89 | 16 | 4 (≈ 11.2 µM) |  |  |  |  |  |  |  |  |
| CCNC(=O)Nc1nc2cc(-c3ccn(C)c(=O)c3)cc(-c3ncccc3F)c2[nH]1 | 0.125 (≈ 0.308 µM) | 7.64 | < 0.008 | > 8.40 | 7.96 | 0.032 | 0.016 (≈ 0.0394 µM) |  |  |  |  |  |  |  |  |
| CCNC(=O)Nc1nc2cc(-c3cccnc3)cc(C(=O)NC)c2[nH]1 | 16 (≈ 47.3 µM) | 7.59 | 0.063 (≈ 0.186 µM) | 8.30 | 6.82 | > 16 | 16 (≈ 47.3 µM) |  |  |  |  |  |  |  |  |
| CCNC(=O)Nc1nc2cc(-c3cccnc3)cc(-n3cccn3)c2[nH]1 | 1 (≈ 2.88 µM) | 7.82 | 0.008 (≈ 0.023 µM) | > 8.40 | 7.34 | 4 | 0.063 (≈ 0.181 µM) |  |  |  |  |  |  |  |  |
| CC(=O)NC[C@H]1CN(c2ccc(N3CCOCC3)c(F)c2)C(=O)O1 [LINEZOLID] |  |  |  |  |  |  |  | 2.5 | 0.4 (≈ 1.19 µM) | 5.9 |  |  |  |  |  |
| CCNC(=O)Nc1nc2cc(-c3cccnc3)cc(-c3ncccc3F)c2[nH]1 | 1 (≈ 2.66 µM) | 7.85 | 0.004 (≈ 0.0106 µM) | > 8.40 | 7.64 | 0.5 | 0.031 (≈ 0.0824 µM) | 4.8 | 0.008 (≈ 0.0213 µM) | 5.6 | 1.6 | 1.5 | 88.4 | 42 | 14.4 |
| CCNC(=O)Nc1nc2cc(-n3cnc(C(=O)NC4CC4)c3)cc(-c3ccccn3)c2[nH]1 | 0.125 (≈ 0.29 µM) | 7.92 | 0.002 (≈ 0.00465 µM) | > 8.40 | 8.15 | 0.25 | 0.063 (≈ 0.146 µM) |  |  |  |  |  |  |  |  |
| CCNC(=O)Nc1nc2cc(-c3cccnc3)cc(-c3ccccn3)c2[nH]1 | 2 (≈ 5.58 µM) | 8.15 | 0.004 (≈ 0.0112 µM) | > 8.40 | 7.85 | 2 | 0.031 (≈ 0.0865 µM) |  |  |  |  |  |  |  |  |
| CCNC(=O)Nc1nc2cc(-c3ccccc3)ccc2[nH]1 | > 16 | 6.33 | > 16 | 6.40 | 5.02 | > 16 | > 16 |  |  |  |  |  |  |  |  |
| CCNC(=O)Nc1nc2cc(-c3cncnc3)cc(-n3cccn3)c2[nH]1 | 0.25 (≈ 0.718 µM) | 7.80 | < 0.008 | > 8.40 | 7.24 | 0.25 | 0.031 (≈ 0.089 µM) |  |  |  |  |  |  |  |  |
| CCNC(=O)Nc1nc2cc(-c3cccnc3)cc(OCc3ccccc3)c2[nH]1 | > 16 | 7.46 | 1 (≈ 2.58 µM) | 7.74 | 6.41 | > 16 | 2 (≈ 5.16 µM) |  |  |  |  |  |  |  |  |
| CCNC(=O)Nc1nc2cc(-c3cncnc3)ccc2[nH]1 | 2 (≈ 7.08 µM) | 7.31 | 0.5 (≈ 1.77 µM) | 7.70 | 5.96 | 4 | 4 (≈ 14.2 µM) |  |  |  |  |  |  |  |  |
| CCNC(=O)Nc1nc2cc(-c3cccnc3)ccc2[nH]1 | 16 (≈ 56.9 µM) | 6.89 | 2 (≈ 7.11 µM) | 7.09 | 5.64 | > 16 | 16 (≈ 56.9 µM) |  |  |  |  |  |  |  |  |
| CCNC(=O)Nc1nc2cc(-c3cccnc3)c(N3CCCCC3)cc2[nH]1 | > 16 | 7.09 | 2 (≈ 5.49 µM) | 6.92 | 5.48 | > 16 | 16 (≈ 43.9 µM) |  |  |  |  |  |  |  |  |
| CCNC(=O)Nc1nc2cc(-c3cnc(OC)nc3)c(OC)cc2[nH]1 | 4 (≈ 11.7 µM) | 7.36 | 0.125 (≈ 0.365 µM) | 7.82 | 6.17 | 8 | 2 (≈ 5.84 µM) |  |  |  |  |  |  |  |  |
| CCNC(=O)Nc1nc2cc(-c3cccnc3)c(C)cc2[nH]1 | 16 (≈ 54.2 µM) | 7.07 | 0.5 (≈ 1.69 µM) | 7.21 | 5.85 | > 16 | 16 (≈ 54.2 µM) |  |  |  |  |  |  |  |  |
| CCNC(=O)Nc1nc2cc(-c3cccnc3)c(OC)cc2[nH]1 | > 16 | 6.72 | 2 (≈ 6.42 µM) | 6.89 | 5.46 | > 16 | 16 (≈ 51.4 µM) |  |  |  |  |  |  |  |  |
| CCNC(=O)Nc1nc2cc(-n3cnc(C(=O)NC4CC4)c3)c(F)cc2[nH]1 | 4 (≈ 10.8 µM) | 8.00 | 0.063 (≈ 0.17 µM) | > 8.40 | 7.11 | 8 | 4 (≈ 10.8 µM) |  |  |  |  |  |  |  |  |
| CCNC(=O)Nc1nc2cc(-n3cnc(C(=O)NC4CC4)c3)cc(-n3cccn3)c2[nH]1 | 0.25 (≈ 0.596 µM) | 8.00 | 0.003 (≈ 0.00715 µM) | > 8.40 | 7.92 | 4 | 0.5 (≈ 1.19 µM) |  |  |  |  |  |  |  |  |
| CCNC(=O)Nc1nc2cc(-c3cccnc3)cc(C(=O)OC)c2[nH]1 | 0.5 (≈ 1.47 µM) | 8.10 | 0.016 (≈ 0.0471 µM) | > 8.40 | 7.46 | 0.5 | 0.063 (≈ 0.186 µM) |  |  |  |  |  |  |  |  |
| CCNC(=O)Nc1nc2cc(-c3cccnc3)c(F)cc2[nH]1 | 16 (≈ 53.5 µM) | 7.42 | 0.25 (≈ 0.835 µM) | 7.48 | 6.17 | 16 | 1 (≈ 3.34 µM) |  |  |  |  |  |  |  |  |
| CO[C@@H]1[C@@H](OC(N)=O)[C@@H](O)[C@H](Oc2ccc3c(O)c(NC(=O)c4ccc(O)c(CC=C(C)C)c4)c(=O)oc3c2C)OC1(C)C [NOVOBIOCIN] | 0.063 (≈ 0.103 µM) |  | 2 (≈ 3.26 µM) |  |  | > 16 | 0.125 (≈ 0.204 µM) |  |  |  |  |  |  |  |  |
| CCOC(=O)Nc1nc2cc(/C=C/c3ccc(O)cc3)ccc2[nH]1 | > 16 | 5.70 | > 16 | 4.70 | < 4.22 | > 16 | > 16 |  |  |  |  |  |  |  |  |
